Experiments:
Plasmodium falciparum [1] = assay: Antimalarial activity against Plasmodium falciparum 3D7 after 72 hrs by SYBR green fluorescence assay; type: functional, organism-based; details: 3D7, 72 h
Procedure, shortened: (§1)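 P. falciparum grown in O+ erythrocytes, screened in medium without human serum plus 0.5% Albumax II. Twelve-point half-log dilutions up to 10 μM final. 0.3% parasitemia, 2.5% hematocrit; 72 h at 37 °C under low-oxygen gas. Lysis buffer with SYBR Green added, 24 h at 25 °C, fluorescence read at 485/530 nm.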

Plasmodium falciparum [2] = assay: Antimalarial activity against Plasmodium falciparum W2 after 72 hrs by SYBR green fluorescence assay; type: functional, organism-based; details: W2, 72 h; procedure, shortened: as §1
[3] = target: Voltage-gated inwardly rectifying potassium channel KCNH2 (Homo sapiens, UniProt Q12809); assay: Inhibition of human ERG channel expressed in CHO cells by patch clamp assay; type: cell-based
Sequence of Voltage-gated inwardly rectifying potassium channel KCNH2 (Q12809 whole entry): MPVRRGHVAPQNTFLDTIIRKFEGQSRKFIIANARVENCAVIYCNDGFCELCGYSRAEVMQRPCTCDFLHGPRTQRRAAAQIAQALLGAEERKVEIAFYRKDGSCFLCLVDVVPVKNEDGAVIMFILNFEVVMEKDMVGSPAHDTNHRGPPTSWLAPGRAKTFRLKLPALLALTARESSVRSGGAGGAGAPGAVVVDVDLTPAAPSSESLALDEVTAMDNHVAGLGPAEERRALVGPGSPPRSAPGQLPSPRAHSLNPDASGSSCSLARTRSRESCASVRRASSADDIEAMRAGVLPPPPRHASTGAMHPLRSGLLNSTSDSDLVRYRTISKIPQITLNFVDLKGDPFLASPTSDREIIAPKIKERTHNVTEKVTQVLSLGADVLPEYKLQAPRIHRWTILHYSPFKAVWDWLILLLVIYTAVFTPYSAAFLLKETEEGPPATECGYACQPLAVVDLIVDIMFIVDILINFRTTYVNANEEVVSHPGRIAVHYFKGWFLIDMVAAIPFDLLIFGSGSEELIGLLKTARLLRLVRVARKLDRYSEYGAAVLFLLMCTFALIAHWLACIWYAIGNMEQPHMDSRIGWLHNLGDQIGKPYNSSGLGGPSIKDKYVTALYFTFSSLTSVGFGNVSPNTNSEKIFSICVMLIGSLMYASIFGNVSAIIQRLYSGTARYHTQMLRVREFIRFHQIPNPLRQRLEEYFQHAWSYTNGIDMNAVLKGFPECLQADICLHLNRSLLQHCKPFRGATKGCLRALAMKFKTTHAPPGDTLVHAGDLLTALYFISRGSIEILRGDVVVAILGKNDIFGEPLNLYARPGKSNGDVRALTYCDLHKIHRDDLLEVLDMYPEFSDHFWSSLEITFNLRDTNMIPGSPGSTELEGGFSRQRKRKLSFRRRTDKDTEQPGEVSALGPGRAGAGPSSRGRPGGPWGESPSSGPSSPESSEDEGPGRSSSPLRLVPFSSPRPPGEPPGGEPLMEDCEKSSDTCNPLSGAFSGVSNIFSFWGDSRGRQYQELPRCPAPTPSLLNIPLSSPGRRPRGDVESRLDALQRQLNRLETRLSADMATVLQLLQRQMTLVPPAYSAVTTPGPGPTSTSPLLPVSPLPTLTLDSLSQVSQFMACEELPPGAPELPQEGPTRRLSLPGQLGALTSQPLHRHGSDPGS

[4] = Permeability of the compound by PAMPA; type: ADME
Procedure, shortened: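 PAMPA in 96-well filter plates. Permeated compound quantified by UV absorbance at 260–290 nm. Reported as percentage absorbed.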

[5] = Apparent permeability across apical to basolateral side in human Caco2 cells by LC/MS analysis; type: ADME, cell-based; details: Caco-2
Procedure, shortened: (§2)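 Caco-2 monolayers in 96-well format. Compound measured in apical and basolateral chambers by LC/MS, giving Papp in the A–B and B–A directions. Values reported in cm/s × 10⁶.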

[6] = Apparent permeability across basolateral to apical side in human Caco2 cells by LC/MS analysis; type: ADME, cell-based; details: Caco-2; procedure, shortened: as §2
[7] = Volume of distribution in Balb/c mouse at 5 mg/kg, iv; type: ADME, organism-based; design: dose 5 mg/kg, route intravenous; details: in vivo
Procedure, shortened: (§3)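 Male Balb/c mice (n = 3 per group). Compound as a 2.5 mg/mL solution in PEG300/D5W 3:1, filtered. Given by lateral tail vein at 5 mg/kg (2 mL/kg) or orally at 20 mg/kg (8 mL/kg). Six serial 50 μL retro-orbital blood samples to 24 h, heparinized plasma. Plasma extracted with acetonitrile:methanol 3:1 with internal standard, LC-MS/MS. Noncompartmental analysis; F = AUCpo×dose_iv/AUCiv×dose_po.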

[8] = Clearance in Balb/c mouse plasma at 5 mg/kg, iv; type: ADME, organism-based; design: dose 5 mg/kg, route intravenous; procedure, shortened: as §3
[9] = Half life in Balb/c mouse at 5 mg/kg, iv; type: ADME, organism-based; design: dose 5 mg/kg, route intravenous; details: in vivo; procedure, shortened: as §3
Mus musculus [10] = assay: AUC (0 to 24 hrs) in Balb/c mouse at 5 mg/kg, iv; type: ADME, organism-based, Plasma; design: time < 24 hr, dose 5 mg/kg, route intravenous; details: in vivo; procedure, shortened: as §3
[11] = Cmax in Balb/c mouse at 20 mg/kg, po; type: ADME, organism-based; design: dose 20 mg/kg, route oral; details: in vivo; procedure, shortened: as §3
[12] = Tmax in Balb/c mouse at 20 mg/kg, po; type: ADME, organism-based; design: dose 20 mg/kg, route oral; details: in vivo; procedure, shortened: as §3
[13] = Half life in Balb/c mouse at 20 mg/kg, po; type: ADME, organism-based; design: dose 20 mg/kg, route oral; details: in vivo; procedure, shortened: as §3
Mus musculus [14] = assay: AUC (0 to 24 hrs) in Balb/c mouse at 20 mg/kg, po; type: ADME, organism-based, Plasma; design: time < 24 hr, dose 20 mg/kg, route oral; details: in vivo; procedure, shortened: as §3
Mus musculus [15] = assay: Oral bioavailability in Balb/c mouse at 20 mg/kg; type: ADME, organism-based; details: in vivo; procedure, shortened: as §3
Plasmodium berghei [16] = assay: Antimalarial activity against Plasmodium berghei ANKA expressing GFP infected in NMRI mouse assessed as reduction of parasite level in blood at 30 mg/kg, po administered 24 hrs post infection measured after 72 hrs post infection by flow cytometry; type: functional; design: scale not given: the % may be the effect or the level left
Procedure, shortened: (§4)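 Female NMRI mice (20–22 g, n=3) are infected i.v. with 2×10^7 P. berghei GFP ANKA-infected erythrocytes. Oral compound in 75% PEG300/25% D5W is given at 10 mL/kg, once at 24 h or daily at 24/48/72 h post-infection. Parasitemia is read by flow cytometry at 72 h (single dose) or 96 h (triple dose). Activity is % reduction of mean parasitemia versus untreated controls.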

Plasmodium berghei [17] = assay: Antimalarial activity against Plasmodium berghei ANKA expressing GFP infected in NMRI mouse assessed as reduction of parasite level in blood at 100 mg/kg, po administered 24 hrs post infection measured after 72 hrs post infection by flow cytometry; type: functional; design: scale not given: the % may be the effect or the level left; procedure, shortened: as §4
Plasmodium berghei [18] = assay: Antimalarial activity against Plasmodium berghei ANKA expressing GFP infected in NMRI mouse assessed as reduction of parasite level in blood at 30 mg/kg, po administered 24 hrs post infection qd for 3 days measured after 96 hrs post infection by flow cytometry; type: functional; design: scale not given: the % may be the effect or the level left; procedure, shortened: as §4
Plasmodium berghei [19] = assay: Antimalarial activity against Plasmodium berghei ANKA expressing GFP infected in po dosed NMRI mouse assessed as reduction of parasite level in blood administered 24 hrs post infection measured after 72 hrs post infection by flow cytometry; type: functional
Plasmodium berghei [20] = assay: Antimalarial activity against Plasmodium berghei ANKA expressing GFP infected in NMRI mouse assessed as increase of mouse survival at 30 mg/kg, po administered 24 hrs post infection (reference value: 6 to 7 days); type: functional
Plasmodium berghei [21] = assay: Antimalarial activity against Plasmodium berghei ANKA expressing GFP infected in NMRI mouse assessed as increase of mouse survival at 100 mg/kg, po administered 24 hrs post infection (reference value: 6 to 7 days); type: functional
Plasmodium berghei [22] = assay: Antimalarial activity against Plasmodium berghei ANKA expressing GFP infected in NMRI mouse assessed as increase of mouse survival at 30 mg/kg, po administered 24 hrs post infection qd for 3 days (reference value: 6 to 7 days); type: functional
[23] = Cmax in Wistar rat at 10 mg/kg, po; type: ADME, organism-based; design: dose 10 mg/kg, route oral; details: in vivo
Procedure, shortened: (§5)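 Rat snapshot PK: two Wistar rats dosed orally at 10 mg/kg, formulated at 2.5 mg/mL in 75% PEG300/25% D5W. Blood (100 μL) taken at 0.5, 1, 3 and 5 h post dose. Plasma pooled by sampling time, then analysed by LC-MS/MS.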

Rattus norvegicus = assay: Dose normalized AUC (0 to 5 hrs) in Wistar rat at 10 mg/kg, po; type: ADME, organism-based; design: dose 10 mg/kg, route oral; details: in vivo; procedure, shortened: as §5
[24] = Cytotoxicity against human 293T cells; type: cell-based; details: HEK-293T cells
[25] = Cytotoxicity against mouse BA/F3 cells; type: cell-based; details: baf3
CHO = assay: Cytotoxicity against CHO cells; type: cell-based, Cricetulus griseus; details: chinese hamster
[26] = Cytotoxicity against human Hep2 cells; type: cell-based; details: HEp-2 cells
[27] = Cytotoxicity against human HuH7 cells; type: cell-based; details: Huh-7 cells
[28] = Clearance in Wistar rat at 3 mg/kg, iv; type: ADME, organism-based; design: dose 3 mg/kg, route intravenous; details: in vivo
Procedure, shortened: (§6)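 Wistar rats, three per route. Dosed IV at 3 mg/kg or orally at 10, 30 or 100 mg/kg; the 100 mg/kg arm used a suspension, others a 2.5 mg/mL filtered 75% PEG300/25% D5W formulation. Six 100 μL blood samples serially per rat within 24 h. LC-MS/MS of plasma, noncompartmental parameters; F is dose-corrected AUCpo/AUCiv.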

[29] = Half life in Wistar rat at 3 mg/kg, iv; type: ADME, organism-based; design: dose 3 mg/kg, route intravenous; details: in vivo; procedure, shortened: as §6
[30] = AUC in Wistar rat at 3 mg/kg, iv; type: ADME, organism-based; design: dose 3 mg/kg, route intravenous; details: plasma; procedure, shortened: as §6
[31] = Cmax in Wistar rat at 30 mg/kg, po; type: ADME, organism-based; design: dose 30 mg/kg, route oral; details: in vivo; procedure, shortened: as §6
[32] = Tmax in Wistar rat at 10 mg/kg, po; type: ADME, organism-based; design: dose 10 mg/kg, route oral; details: in vivo
[33] = Tmax in Wistar rat at 30 mg/kg, po; type: ADME, organism-based; design: dose 30 mg/kg, route oral; details: in vivo; procedure, shortened: as §6
[34] = Tmax in Wistar rat at 100 mg/kg, po; type: ADME, organism-based; design: dose 100 mg/kg, route oral; details: in vivo; procedure, shortened: as §6
[35] = Half life in Wistar rat at 10 mg/kg, po; type: ADME, organism-based; design: dose 10 mg/kg, route oral; details: in vivo
[36] = Half life in Wistar rat at 30 mg/kg, po; type: ADME, organism-based; design: dose 30 mg/kg, route oral; details: in vivo; procedure, shortened: as §6
[37] = Half life in Wistar rat at 100 mg/kg, po; type: ADME, organism-based; design: dose 100 mg/kg, route oral; details: in vivo; procedure, shortened: as §6
[38] = AUC (all) in Wistar rat at 10 mg/kg, po; type: ADME, organism-based; design: dose 10 mg/kg, route oral; details: plasma; procedure, shortened: as §6
[39] = AUC (all) in Wistar rat at 30 mg/kg, po; type: ADME, organism-based; design: dose 30 mg/kg, route oral; details: plasma; procedure, shortened: as §6
[40] = AUC (all) in Wistar rat at 100 mg/kg, po; type: ADME, organism-based; design: dose 100 mg/kg, route oral; details: plasma; procedure, shortened: as §6
[41] = Oral bioavailability in Wistar rat at 10 mg/kg; type: ADME, organism-based; details: in vivo; procedure, shortened: as §6
[42] = Oral bioavailability in Wistar rat at 30 mg/kg; type: ADME, organism-based; details: in vivo; procedure, shortened: as §6
[43] = Oral bioavailability in Wistar rat at 100 mg/kg; type: ADME, organism-based; details: in vivo; procedure, shortened: as §6

Question: With `CC1(C)c2nc(-c3ccc(F)cc3)c(Nc3ccc(F)cc3)n2CCN1C(=O)CN` [GANAPLACIDE] as the molecule, how does the EC50 (Plasmodium falciparum [1]) read?
Answer: 0.01 µM

Question: And the EC50 (Plasmodium falciparum [2])?
Answer: 0.006 µM

Question: And the IC50 [3]?
Answer: 13.4 µM

Question: What about the permeability [4] of the same molecule?
Answer: 51.8%

Question: What about the Papp A→B [5] of the same molecule?
Answer: 1.26 ×10⁻⁶ cm/s

Question: What about the Papp B→A [6] of the same molecule?
Answer: 2.99 ×10⁻⁶ cm/s

Question: What about the Vd [7] of the same molecule?
Answer: 10.2 L/kg

Question: And the clearance [8]?
Answer: 49.2 mL/min/kg

Question: And the half-life [9]?
Answer: 2 h

Question: What about the AUC (Mus musculus [10]) of the same molecule?
Answer: 4.119 µM·h

Question: And the Cmax [11]?
Answer: 1540 nM

Question: And the Tmax [12]?
Answer: 1 h

Question: And the half-life [13]?
Answer: 4.35 h

Question: What about the AUC (Mus musculus [14]) of the same molecule?
Answer: 12.155 µM·h

Question: And the F (Mus musculus [15])?
Answer: 74%

Question: And the Activity (Plasmodium berghei [16])?
Answer: 99.5%

Question: What about the Activity (Plasmodium berghei [17]) of the same molecule?
Answer: 99.4%

Question: And the Activity (Plasmodium berghei [18])?
Answer: 99.8%

Question: And the ED99 (Plasmodium berghei [19])?
Answer: 2.2 mg/kg

Question: And the Survival (Plasmodium berghei [20])?
Answer: 16.3 days

Question: And the Survival (Plasmodium berghei [21])?
Answer: 14 days

Question: What about the Survival (Plasmodium berghei [22]) of the same molecule?
Answer: 17.7 days

Question: And the Cmax ([23]; Wistar)?
Answer: 126 nM

Question: And the Cmax [23]?
Answer: 91 nM

Question: And the AUC/dose (Rattus norvegicus)?
Answer: 1.2 min.ug/ml/(mg/kg)

Question: What about the CC50 [24] of the same molecule?
Answer: > 12 µM

Question: What about the CC50 [25] of the same molecule?
Answer: > 12 µM

Question: And the CC50 (CHO)?
Answer: > 12 µM

Question: What about the CC50 [26] of the same molecule?
Answer: > 12 µM

Question: And the CC50 [27]?
Answer: > 12 µM

Question: And the clearance [28]?
Answer: 67.5 mL/min/kg

Question: What about the half-life [29] of the same molecule?
Answer: 4.6 h

Question: What about the AUC [30] of the same molecule?
Answer: 1.83 µM·h

Question: And the Cmax [31]?
Answer: 580 nM

Question: What about the Tmax [32] of the same molecule?
Answer: 1.5 h

Question: What about the Tmax [33] of the same molecule?
Answer: 4.3 h

Question: What about the Tmax [34] of the same molecule?
Answer: 8 h

Question: What about the half-life [35] of the same molecule?
Answer: 4.7 h

Question: What about the half-life [36] of the same molecule?
Answer: 6.3 h

Question: What about the half-life [37] of the same molecule?
Answer: 8.4 h

Question: And the AUC [38]?
Answer: 0.974 µM·h

Question: What about the AUC [39] of the same molecule?
Answer: 7.34 µM·h

Question: What about the AUC [40] of the same molecule?
Answer: 34.9 µM·h

Question: And the bioavailability [41]?
Answer: 20%

Question: What about the bioavailability [42] of the same molecule?
Answer: 40%

Question: And the bioavailability [43]?
Answer: 57%

From ChEMBL document CHEMBL2057141, “Imidazolopiperazines: lead optimization of the second-generation antimalarial agents” (J Med Chem, 2012)
